Reference: ChEMBL document CHEMBL4732027, “Pyridazinone derivatives as potential anti-inflammatory agents: synthesis and biological evaluation as PDE4 inhibitors” (RSC Med Chem, 2021)
Activity calls are given as the source filed them. The rule behind the calls is not given here.

Key:
[1] = biological target: T1, 3',5'-cyclic-AMP phosphodiesterase 4B (Homo sapiens, UniProt Q07343); test: Inhibition of recombinant human PDE-4B expressed in Escherichia coli at 20 uM using cAMP as substrate incubated for 60 mins by PDE4 assay kit method relative to control
T1 sequence (Q07343 whole entry): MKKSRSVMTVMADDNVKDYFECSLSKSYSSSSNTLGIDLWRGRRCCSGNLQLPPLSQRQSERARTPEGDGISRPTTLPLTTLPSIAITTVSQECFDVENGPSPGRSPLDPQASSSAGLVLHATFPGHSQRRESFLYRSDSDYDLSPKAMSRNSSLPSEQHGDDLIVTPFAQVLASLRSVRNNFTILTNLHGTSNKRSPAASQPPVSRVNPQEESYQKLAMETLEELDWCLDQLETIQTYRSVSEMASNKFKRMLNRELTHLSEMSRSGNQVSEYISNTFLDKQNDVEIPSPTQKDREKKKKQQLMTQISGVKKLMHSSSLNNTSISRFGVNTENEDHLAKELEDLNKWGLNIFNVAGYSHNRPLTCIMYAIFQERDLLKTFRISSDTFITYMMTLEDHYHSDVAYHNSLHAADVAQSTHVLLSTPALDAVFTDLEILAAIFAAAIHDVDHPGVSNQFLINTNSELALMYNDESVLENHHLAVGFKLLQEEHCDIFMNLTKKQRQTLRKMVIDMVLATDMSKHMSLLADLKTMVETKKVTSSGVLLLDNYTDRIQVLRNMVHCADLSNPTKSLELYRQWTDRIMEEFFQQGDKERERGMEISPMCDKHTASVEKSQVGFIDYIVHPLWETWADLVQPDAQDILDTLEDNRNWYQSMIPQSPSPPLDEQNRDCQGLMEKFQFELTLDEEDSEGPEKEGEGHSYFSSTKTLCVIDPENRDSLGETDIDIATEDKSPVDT
In short: (§1)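 Human recombinant PDE4 expressed in E. coli, incubated with cAMP and 5'-nucleotidase in 10 mM Tris-HCl pH 7.4 at 30 °C for 60 min. Released phosphate detected colorimetrically after 30 min colour development. IC50 from five concentrations by nonlinear regression; mean of two or three independent runs, each in triplicate.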

Macrophage [2] = test: Antiinflammatory activity against human PBMC derived primary macrophages assessed as reduction in LPS-induced IL-6 level at 20 uM incubated for 24 hrs by ELISA relative to control; type: functional
In short: (§2)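 Macrophages from human blood PBMCs, differentiated 24 h with 25 ng/mL M-CSF, non-adherent cells removed. Stimulated 24 h with 10 ng/mL E. coli LPS in 0.5% DMSO, with compound at 5–50 µM. Supernatant cytokines measured by sandwich ELISA against a recombinant standard curve. Detection limits: IL-1β 3.9, IL-6 and TNF-α 7.8, IL-8 15.7 pg/mL. Cells from 8 donors; Kruskal–Wallis then Wilcoxon–Mann–Whitney tests.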

Macrophage [3] = test: Cytotoxicity against human PBMC derived primary macrophages assessed as reduction in cell viability at 5 to 50 uM incubated for 24 hrs by LDH assay; type: cell-based; settings: dose 5-50 µM
In short: (§3)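 Cell death in human PBMC-derived macrophages (M-CSF 25 ng/mL, 24 h) after 24 h LPS (10 ng/mL, 0.5% DMSO) plus compound at 5–50 µM. LDH activity measured in supernatant with a commercial kit, absorbance at 492 nm corrected at 700 nm. Eight donors.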

Macrophage [4] = test: Antiinflammatory activity against human PBMC derived primary macrophages assessed as reduction in LPS-induced TNF-alpha level at 5 uM incubated for 24 hrs by ELISA relative to control; type: functional; in short: as §2
Macrophage [5] = test: Antiinflammatory activity against human PBMC derived primary macrophages assessed as reduction in LPS-induced cell morphology changes at 50 uM incubated for 24 hrs by scanning electron microscopic analysis; type: functional, cell-based
In short: (§4)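 Human PBMCs isolated from EDTA blood (red cells lysed by hypotonic shock), grown on coverslips in RPMI 1640 + 10% heat-inactivated FBS with 25 ng/mL M-CSF for 24 h at 37 °C, 5% CO2. Non-adherent cells removed, then 24 h stimulation with LPS 10 ng/mL in 0.5% DMSO ± compound. Cells fixed in 2.5% glutaraldehyde, dehydrated in ethanol, dried with HMDS, gold-palladium coated, imaged by FE-SEM at 2 kV.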

Mus musculus [6] = test: Antiinflammatory activity in BALB/cJRj mouse air pouch model assessed as decrease in LPS-stimulated monocyte recruitment in air pouch at 2 to 20 uM, sc measured after 6 hrs by flow cytometry analysis; type: functional, organism-based; settings: dose 2-20 µM
In short: (§5)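 Seven-week-old BALB/cJRj mice. Dorsal subcutaneous air pouch made under isoflurane with 3 mL filtered air on day 0, refilled day 3. On day 7, 2 mL LPS (10 ng/mL) in 0.5% DMSO with compound at 2, 20 or 200 µM injected into the pouch; controls got 0.5% DMSO in saline. After 6 h, exudate collected by lavage with 2 mL 5 mM PBS-EDTA. Cells counted and stained for Ly6G and F4/80, then analysed by flow cytometry. Eight to 17 animals per group.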

Macrophage [7] = test: Antiinflammatory activity against human PBMC derived primary macrophages assessed as reduction in LPS-induced IL-6 level at 5 uM incubated for 24 hrs by ELISA relative to control; type: functional; in short: as §2
Macrophage [8] = test: Antiinflammatory activity against human PBMC derived primary macrophages assessed as reduction in LPS-induced IL-1beta level at 50 uM incubated for 24 hrs by ELISA relative to control; type: functional; in short: as §2
Macrophage [9] = test: Antiinflammatory activity against human PBMC derived primary macrophages assessed as reduction in LPS-induced TNF-alpha level at 50 uM incubated for 24 hrs by ELISA relative to control; type: functional; in short: as §2
Macrophage [10] = test: Antiinflammatory activity against human PBMC derived primary macrophages assessed as reduction in LPS-induced IL-6 level at 10 uM incubated for 24 hrs by ELISA relative to control; type: functional; in short: as §2
Mus musculus [11] = test: Antiinflammatory activity in BALB/cJRj mouse air pouch model assessed as decrease in LPS-stimulated macrophage recruitment in air pouch at 2 to 20 uM, sc measured after 6 hrs by flow cytometry analysis; type: functional, organism-based; settings: dose 2-20 µM; in short: as §5
[12] = Lipophilicity, logP of compound; type: physicochemical; settings: octanol/water
In short: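 LogP calculated with software, not measured.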

Macrophage [13] = test: Antiinflammatory activity against human PBMC derived primary macrophages assessed as reduction in LPS-induced IL-6 level at 50 uM incubated for 24 hrs by ELISA relative to control; type: functional; in short: as §2
Macrophage [14] = test: Antiinflammatory activity against human PBMC derived primary macrophages assessed as reduction in LPS-induced IL-8 level at 20 uM incubated for 24 hrs by ELISA relative to control; type: functional; in short: as §2
Macrophage [15] = test: Antiinflammatory activity against human PBMC derived primary macrophages assessed as reduction in LPS-induced IL-8 level at 50 uM incubated for 24 hrs by ELISA relative to control; type: functional; in short: as §2
Macrophage [16] = test: Antiinflammatory activity against human PBMC derived primary macrophages assessed as reduction in LPS-induced IL-1beta level at 20 uM incubated for 24 hrs by ELISA relative to control; type: functional; in short: as §2
Mus musculus [17] = test: Antiinflammatory activity in BALB/cJRj mouse air pouch model assessed as decrease in LPS-stimulated monocyte recruitment in air pouch at 200 uM, sc measured after 6 hrs by flow cytometry analysis relative to control; type: functional; in short: as §5
[18] = biological target: T1, 3',5'-cyclic-AMP phosphodiesterase 4B; test: Inhibition of recombinant human PDE-4B expressed in Escherichia coli using cAMP as substrate incubated for 60 mins by PDE4 assay kit method; in short: as §1
Macrophage [19] = test: Antiinflammatory activity against human PBMC derived primary macrophages assessed as reduction in LPS-induced IL-8 level at 10 uM incubated for 24 hrs by ELISA relative to control; type: functional; in short: as §2
Macrophage [20] = test: Antiinflammatory activity against human PBMC derived primary macrophages assessed as reduction in LPS-induced vesicle number at 10 uM incubated for 24 hrs by scanning electron microscopic analysis; type: functional, cell-based; in short: as §4
Mus musculus [21] = test: Antiinflammatory activity in BALB/cJRj mouse air pouch model assessed as decrease in LPS-stimulated monocyte recruitment in air pouch at 20 uM, sc measured after 6 hrs by flow cytometry analysis (reference value: 1.9); type: functional; in short: as §5
Mus musculus [22] = test: Antiinflammatory activity in BALB/cJRj mouse air pouch model assessed as decrease in LPS-stimulated monocyte recruitment in air pouch at 200 uM, sc measured after 6 hrs by flow cytometry analysis (reference value: 1.9); type: functional; in short: as §5
Macrophage [23] = test: Cytotoxicity against human PBMC derived primary macrophages assessed as reduction in cell viability at 10 uM incubated for 24 hrs by LDH assay; type: cell-based; in short: as §3
Macrophage [24] = test: Antiinflammatory activity against LPS-treated human PBMC derived primary macrophages assessed as intricate cytoplasm at 10 uM incubated for 24 hrs by scanning electron microscopic analysis; type: functional, cell-based; in short: as §4
Mus musculus [25] = test: Antiinflammatory activity in BALB/cJRj mouse air pouch model assessed as decrease in LPS-stimulated macrophage recruitment in air pouch at 2 to 200 uM, sc measured after 6 hrs by flow cytometry analysis; type: functional, organism-based; settings: dose 2-200 µM; in short: as §5
Mus musculus [26] = test: Antiinflammatory activity in BALB/cJRj mouse air pouch model assessed as decrease in LPS-stimulated monocyte recruitment in air pouch at 2 uM, sc measured after 6 hrs by flow cytometry analysis; type: functional, organism-based; in short: as §5
Macrophage [27] = test: Antiinflammatory activity against LPS-treated human PBMC derived primary macrophages assessed as increase in flattened cell morphology at 10 uM incubated for 24 hrs by scanning electron microscopic analysis; type: functional, cell-based; in short: as §4
Macrophage [28] = test: Antiinflammatory activity against LPS-induced human PBMC derived primary macrophages assessed as increase in cell size at 10 uM incubated for 24 hrs by scanning electron microscopic analysis; type: functional, cell-based; in short: as §4

Cc1cc(-c2c[nH]c3ccc(Br)cc23)c(=O)n(Cc2ccccc2)n1
inhibition [1]: 14.2%

CC1=NN(Cc2ccccc2)C(=O)C(c2c[nH]c3ccc(F)cc23)C1 (stereo not given)
inhibition [1]: 9.4%

Cc1cc(-c2c[nH]c3ccccc23)c(=O)n(C)n1
inhibition [1]: 15.3%

CC1=NN(Cc2ccccc2)C(=O)C(c2c[nH]c3ccccc23)C1 (stereo not given)
inhibition [1]: 17.7%

COc1ccc2[nH]cc(-c3cc(C)n[nH]c3=O)c2c1
inhibition at 20 µM (Macrophage [2]): 28%
Activity (Macrophage [3]): Non-Toxic
inhibition at 5 µM (Macrophage [4]): 43%
Activity (Macrophage [5]): Active
inhibition (Mus musculus [6]): Active
inhibition at 5 µM (Macrophage [7]): 16%
inhibition at 50 µM (Macrophage [8]): 54%
inhibition at 50 µM (Macrophage [9]): 47%
inhibition at 10 µM (Macrophage [10]): 23%
inhibition (Mus musculus [11]): Active
logP [12]: 0.43
inhibition [1]: 63.9%
inhibition at 50 µM (Macrophage [13]): 21%
inhibition at 20 µM (Macrophage [14]): 16%
inhibition at 50 µM (Macrophage [15]): 25%
inhibition at 20 µM (Macrophage [16]): 58%
inhibition in vivo at 200 µM (Mus musculus [17]): 69%
IC50 [18]: 251 nM

CC1=NNC(=O)C(c2c[nH]c3ccccc23)C1 (stereo not given)
inhibition [1]: 32.3%

COc1ccc2[nH]cc(-c3cc(C)nn(C)c3=O)c2c1
inhibition [1]: 21.8%

CC(C)Cn1c(=O)n(C)c(=O)c2nc[nH]c21
inhibition [1]: 38%

COc1ccc2[nH]cc(C3CC(C)=NNC3=O)c2c1 (stereo not given)
inhibition [1]: 37.5%

Cc1cc(-c2c[nH]c3ccc(F)cc23)c(=O)[nH]n1
inhibition [1]: 23.6%

CC1=NNC(=O)C(c2c[nH]c3ccc([N+](=O)[O-])cc23)C1 (stereo not given)
inhibition [1]: 19.5%

COc1ccc2[nH]cc(C3CC(C)=NN(Cc4ccccc4)C3=O)c2c1 (stereo not given)
inhibition [1]: 28.9%

CC1=NNC(=O)C(c2c[nH]c3ccc(F)cc23)C1 (stereo not given)
inhibition [1]: 12.8%

CC1=NN(C)C(=O)C(c2c[nH]c3ccccc23)C1 (stereo not given)
inhibition [1]: 8.7%

Cc1cc(-c2c[nH]c3ccc(I)cc23)c(=O)n(Cc2ccccc2)n1
inhibition [1]: 8.9%

Cc1cc(-c2c[nH]c3ccc([N+](=O)[O-])cc23)c(=O)[nH]n1
inhibition [1]: 26.8%

CC1=NNC(=O)C(c2c[nH]c3ccc(Br)cc23)C1 (stereo not given)
inhibition [1]: 9.8%

Cc1cc(-c2c[nH]c3ccccc23)c(=O)n(Cc2ccccc2)n1
inhibition [1]: 30.1%

COc1ccc2[nH]cc(-c3cc(C)nn(Cc4ccccc4)c3=O)c2c1
inhibition [1]: 49.1%

Cc1cc(-c2c[nH]c3ccc(I)cc23)c(=O)[nH]n1
inhibition [1]: 5.9%

Cc1cc(-c2c[nH]c3ccc(Br)cc23)c(=O)[nH]n1
inhibition [1]: 16.8%

COc1ccc2[nH]cc(C3CC(C)=NN(C)C3=O)c2c1 (stereo not given)
inhibition [1]: 13.4%

Cc1cc(-c2c[nH]c3ccc(F)cc23)c(=O)n(Cc2ccccc2)n1
inhibition [1]: 17.6%

CC1=NN(Cc2ccccc2)C(=O)C(c2c[nH]c3ccc(Br)cc23)C1 (stereo not given)
inhibition [1]: 8.7%

CC1=NNC(=O)C(c2c[nH]c3ccc(I)cc23)C1 (stereo not given)
inhibition [1]: 2.2%

O=C(Nc1c(Cl)cncc1Cl)c1ccc(OC(F)F)c(OCC2CC2)c1 [ROFLUMILAST]
inhibition at 10 µM (Macrophage [19]): 10%
Activity (Macrophage [20]): Active
fold change (FC) (Mus musculus [21]): 3.5
fold change (FC) (Mus musculus [22]): 2
Activity (Macrophage [23]): Non-Toxic
Activity (Macrophage [24]): Active
inhibition (Mus musculus [25]): inactive
inhibition [1]: 74.6%
inhibition (Mus musculus [26]): inactive
Activity (Macrophage [27]): Active
Activity (Macrophage [28]): Active

Cc1cc(-c2c[nH]c3ccccc23)c(=O)[nH]n1
inhibition [1]: 45.6%

CC1=NN(Cc2ccccc2)C(=O)C(c2c[nH]c3ccc(I)cc23)C1 (stereo not given)
inhibition [1]: 4.5%
